Reference: ChEMBL document CHEMBL2057102, “Aminothienopyridazine inhibitors of tau aggregation: evaluation of structure-activity relationship leads to selection of candidates with desirable in vivo properties” (Bioorg Med Chem, 2012)

What was measured:
[1] = species: Homo sapiens; assay: Inhibition of heparin-induced alexa red-labelled tau K18PL mutant aggregation after 6 hrs by thioflavin-T fluorescence assay relative to control
In short: (§1)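 Heparin-induced fibrillization of tau K18 fragment (residues 244–369) carrying P301L, with tau at 20 μM in sodium acetate buffer. Fibril formation was read by thioflavin-T fluorescence. IC50 came from sigmoidal fitting of concentration-response data, each concentration in triplicate. Values are from a single fit, or the mean of 2 or more analyses where marked.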

[2] = species: Homo sapiens; assay: Inhibition of heparin-induced tau K18PL mutant aggregation assessed as soluble tau fragment level at 50 uM after 5 days by SDS-PAGE analysis
In short: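 Secondary centrifugation assay. Heparin-induced K18 P301L tau fibrillization mixtures with compound at 50 μM were centrifuged. Soluble and insoluble fractions were analysed by SDS-PAGE to give the percentage of tau remaining soluble.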

[3] = Inhibition of heparin-induced alexa red-labelled tau K18PL mutant aggregation after 6 hrs by thioflavin-T fluorescence assay; set-up: species or system Homo sapiens; in short: as §1
[4] = test system: Brain; assay: Fraction unbound in mouse brain homogenate at 1 uM after 5 hrs by equilibrium dialysis; format: ADME, tissue-based
In short: (§2)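 Rapid equilibrium dialysis. Compound at 1 μM in mouse plasma or brain homogenate, each diluted threefold with 100 mM sodium phosphate pH 7.4. Triplicate samples dialysed against the same buffer for 5 h at 37 °C with shaking. Both sides were matrix-matched, extracted with acetonitrile and run by LC-MS/MS. fu is buffer response over sample response; brain fu was corrected for tissue dilution.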

[5] = (§3) Drug uptake in B6C3F1 mouse brain at 5 mg/kg, ip after 1 hr; format: ADME, organism-based; set-up: dose 5 mg/kg, route intraperitoneal; conditions: B6C3F1, mouse, brain, read-out: Drug uptake
In short: (§4)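 Single i.p. dose of 5 mg/kg, sacrifice 1 h later. Perfused brain hemispheres were homogenized in 10 mM ammonium acetate pH 5.7 (50% w/v). EDTA plasma was taken. Brain homogenate or plasma was extracted with acetonitrile and analysed by LC-MS/MS (MRM) against matrix standard curves. Brain-to-plasma ratio was taken from total levels.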

[6] = test system: Mus musculus; assay: Ratio of drug level in brain to plasma in B6C3F1 mouse at 5 mg/kg, ip after 1 hr
[7] = (§5) Drug uptake in B6C3F1 mouse plasma at 5 mg/kg, ip after 1 hr; format: ADME, organism-based; set-up: dose 5 mg/kg, route intraperitoneal; conditions: B6C3F1, mouse, plasma; in short: as §4
[8] = Ratio of fraction unbound in brain homogenate to plasma in mouse at 1 uM after 5 hrs by equilibrium dialysis; format: ADME, tissue-based; in short: as §2
[9] = test system: Brain; assay: as §3; format: ADME, organism-based; set-up: dose 5 mg/kg, route intraperitoneal; conditions: mouse, in vivo, 1 h, BLD = below limit of detection; in short: as §4
[10] = test system: Plasma; assay: as §5; format: ADME, organism-based; set-up: dose 5 mg/kg, route intraperitoneal; conditions: mouse, in vivo, 1 h, BLD = below limit of detection; in short: as §4

Imax [1]	inhibition [2]	IC50 [3]	Fu [4]	concentration at 1 h [5]	BPR [6]	concentration at 1 h [7]	Ratio [8]	Drug uptake [9]	Cp [10]	Compound
39%	51%									CCOC(=O)c1nn(-c2ccc(Cl)cc2)c(=O)c2c(NC)scc12
29%	6.5%									CCOC(=O)c1c(C(=O)c2ccccc2)csc1N
92%	73%	1.6 µM								Nc1scc2c(C(=O)O)nn(-c3cccc(Cl)c3)c(=O)c12
84%	70%	4 µM								Nc1scc2c(C(=O)O)nn(-c3ccc(O)cc3)c(=O)c12
81%	69%	5 µM								CCOC(=O)c1nn(-c2ccc(O)cc2)c(=O)c2c(N)scc12
67%	42%	15.8 µM								CC(C)NC(=O)c1nn(-c2ccc(OC(F)(F)F)cc2)c(=O)c2c(N)scc12
8%	17%									CCOC(=O)c1nn(-c2ccc(C(C)C)cc2)c(=O)c2c(N)scc12
77%	63%	1 µM								CCOC(=O)c1nn(-c2ccc(F)cc2)c(=O)c2c(N)scc12
75%	71%	2 µM								CCOC(=O)c1nn(-c2ccccc2Cl)c(=O)c2c(N)scc12
89%	77%	1.6 µM	2.9%	280 ng/g	2.68	110 ng/mL	1.3			CC(C)NC(=O)c1nn(-c2ccc(F)cc2)c(=O)c2c(N)scc12
84%	83%	2 µM								Nc1scc2c(C(=O)O)nn(-c3ccc(F)cc3)c(=O)c12
88%	83%	19.9 µM								Nc1scc2c(C(=O)O)nn(-c3ccc(C(F)(F)F)cc3)c(=O)c12
4.4%	21%									CCOC(=O)C1=NN(c2ccc(Cl)cc2)C(=O)C(C#N)C1C (stereo not given)
86%	84%	15.8 µM		14.1 ng/g	0.098	150 ng/mL				CC(C)NC(=O)c1nn(-c2ccc(O)cc2)c(=O)c2c(N)scc12
85%	70%	2 µM								Cc1nn(-c2ccc(Cl)cc2)c(=O)c2c(N)scc12
82%	73%	3.2 µM								CC(C)NC(=O)c1nn(-c2cccc(Cl)c2)c(=O)c2c(N)scc12
57%	15%									CCOC(=O)c1nn(-c2ccc(Cl)cc2)c(=O)c2c1C(O)NC2=O (stereo not given)
89%	92%	19.9 µM								CC(C)n1nc(-c2ccccc2)c2csc(N)c2c1=O
86%	64%	3.2 µM								Nc1scc2c(C(=O)O)nn(-c3ccccc3Cl)c(=O)c12
83%	75%	8 µM	3.2%	637 ng/g	1.59	401 ng/mL	2.31			Nc1scc2c(C(=O)NCC(F)(F)F)nn(-c3ccc(F)cc3)c(=O)c12

Imax [1]	inhibition [2]	IC50 [3]	Fu [4]	concentration at 1 h [5]	BPR [6]	concentration at 1 h [7]	Ratio [8]	Drug uptake [9]	Cp [10]	Compound
68%	44%									Nc1scc2c(C(=O)NC3CC3)nn(-c3ccccc3Cl)c(=O)c12
85%	78%	2 µM		7.5 ng/g	0.116	61 ng/mL				Cc1nn(-c2ccccn2)c(=O)c2c(N)scc12
74%	84%	4 µM								Cc1nn(-c2cccnc2)c(=O)c2c(N)scc12
88%	65%	2 µM								CCOC(=O)c1nn(-c2ccc(Cl)cc2)c(=O)c2c(N)sc(Cl)c12
92%	71%	1.6 µM								Nc1scc2c(C(=O)O)nn(-c3ccc(OC(F)(F)F)cc3)c(=O)c12
95%	17%	19.9 µM								Cc1nn(C(C)C)c(=O)c2c(N)scc12
96%	85%	10 µM		16.3 ng/g	0.0035	4700 ng/mL				CC(C)NC(=O)c1nn(-c2ccc(Cl)cc2)c(=O)c2c1CSC2=O
82%	76%	2.5 µM				10 ng/mL		BLD		Cc1nn(C)c(=O)c2c(N)scc12
48%	27%									CCOC(=O)c1nn(-c2ccc(C(F)(F)F)cc2)c(=O)c2c(N)scc12
92%	62%	4 µM								CCOC(=O)c1nn(-c2ccc(Cl)cc2)c(=O)c2c(N)sc(Br)c12
82%	86%	4 µM								CC(C)c1ccc(-n2nc(C(=O)NC3CC3)c3csc(N)c3c2=O)cc1
81%	78%	10 µM								Cc1nn(CC(F)(F)F)c(=O)c2c(N)scc12
82%	73%	3.2 µM								CCOC(=O)c1nn(-c2cccc(Cl)c2)c(=O)c2c(N)scc12
87%	81%	8 µM						BLD	BLD	Cc1n[nH]c(=O)c2c(N)scc12
103%	82%	6.3 µM								Nc1scc2c(-c3ccccc3)nn(CC(F)(F)F)c(=O)c12
92%	87%	2.5 µM								O=C(O)c1nn(-c2ccc(F)cc2)c(=O)c2c1CSC2=O
89%	73%	1.6 µM	5.1%	48 ng/g	0.6	78 ng/mL	0.77			Cc1nn(Cc2ccccc2)c(=O)c2c(N)scc12
65%	86%	31.6 µM								Cc1nn(C2CCCCC2)c(=O)c2c(N)scc12
41%	29%									CCOC(=O)c1nn(-c2ccc(OC(F)(F)F)cc2)c(=O)c2c(N)scc12
64%	83%	6.3 µM								Nc1scc2c(C(=O)NC3CC3)nn(-c3ccc(C(F)(F)F)cc3)c(=O)c12
